Data reported in ChEMBL document CHEMBL3758107, “Lead optimization of the VU0486321 series of mGlu(1) PAMs. Part 2: SAR of alternative 3-methyl heterocycles and progress towards an in vivo tool” (Bioorg Med Chem Lett, 2016).

Experiments:
[1] = molecular target: T1, Metabotropic glutamate receptor 1 (Homo sapiens, UniProt Q13255); test: Positive allosteric modulation of human mGlu1 receptor at 10 uM by cell based calcium mobilization relative to glutamate; assay type: functional
Method in brief: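 Calcium mobilization assay at mGlu1, tested at a single point of 10 μM; response given as % Glu Max.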
Target sequence in this assay (Q13255 19-1194 limits assumed): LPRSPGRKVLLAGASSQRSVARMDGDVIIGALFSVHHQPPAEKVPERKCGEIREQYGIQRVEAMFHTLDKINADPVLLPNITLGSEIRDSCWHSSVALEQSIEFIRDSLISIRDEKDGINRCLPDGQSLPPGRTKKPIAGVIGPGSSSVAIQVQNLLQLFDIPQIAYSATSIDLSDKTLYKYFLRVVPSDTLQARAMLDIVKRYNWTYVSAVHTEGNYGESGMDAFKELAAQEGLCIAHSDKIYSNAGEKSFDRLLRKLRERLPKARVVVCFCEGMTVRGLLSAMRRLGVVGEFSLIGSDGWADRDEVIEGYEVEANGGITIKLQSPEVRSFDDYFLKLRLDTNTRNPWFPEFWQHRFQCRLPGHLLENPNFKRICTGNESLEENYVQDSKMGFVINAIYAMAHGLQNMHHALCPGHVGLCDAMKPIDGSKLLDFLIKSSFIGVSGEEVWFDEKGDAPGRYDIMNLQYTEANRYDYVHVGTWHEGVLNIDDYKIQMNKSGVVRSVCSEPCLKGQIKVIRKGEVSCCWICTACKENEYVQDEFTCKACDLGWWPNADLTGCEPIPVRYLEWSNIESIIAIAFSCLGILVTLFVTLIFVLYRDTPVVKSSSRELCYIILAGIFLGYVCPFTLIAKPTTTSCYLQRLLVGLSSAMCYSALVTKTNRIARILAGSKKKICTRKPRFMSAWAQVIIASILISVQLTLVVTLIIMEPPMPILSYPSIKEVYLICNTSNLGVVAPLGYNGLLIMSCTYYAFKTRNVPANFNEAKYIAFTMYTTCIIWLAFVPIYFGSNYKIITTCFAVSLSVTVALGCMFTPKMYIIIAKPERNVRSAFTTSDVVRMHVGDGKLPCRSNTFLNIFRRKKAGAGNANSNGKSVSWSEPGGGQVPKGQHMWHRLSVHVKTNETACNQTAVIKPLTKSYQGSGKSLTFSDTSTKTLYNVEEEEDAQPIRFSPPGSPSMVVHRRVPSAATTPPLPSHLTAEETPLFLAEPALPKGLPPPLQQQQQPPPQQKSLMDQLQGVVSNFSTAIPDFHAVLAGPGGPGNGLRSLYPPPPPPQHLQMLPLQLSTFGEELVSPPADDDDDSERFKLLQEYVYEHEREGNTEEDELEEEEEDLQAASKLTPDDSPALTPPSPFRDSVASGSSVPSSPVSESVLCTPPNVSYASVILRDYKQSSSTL

[2] = species: Homo sapiens; test: Selectivity ratio of EC50 for human mGlu4 receptor to EC50 for human mGlu1 receptor
[3] = molecular target: T2, Metabotropic glutamate receptor 4 (Homo sapiens, UniProt Q14833); test: Positive allosteric modulation of human mGlu4 receptor by cell based calcium mobilization; assay type: functional
T2 sequence (Q14833 whole entry): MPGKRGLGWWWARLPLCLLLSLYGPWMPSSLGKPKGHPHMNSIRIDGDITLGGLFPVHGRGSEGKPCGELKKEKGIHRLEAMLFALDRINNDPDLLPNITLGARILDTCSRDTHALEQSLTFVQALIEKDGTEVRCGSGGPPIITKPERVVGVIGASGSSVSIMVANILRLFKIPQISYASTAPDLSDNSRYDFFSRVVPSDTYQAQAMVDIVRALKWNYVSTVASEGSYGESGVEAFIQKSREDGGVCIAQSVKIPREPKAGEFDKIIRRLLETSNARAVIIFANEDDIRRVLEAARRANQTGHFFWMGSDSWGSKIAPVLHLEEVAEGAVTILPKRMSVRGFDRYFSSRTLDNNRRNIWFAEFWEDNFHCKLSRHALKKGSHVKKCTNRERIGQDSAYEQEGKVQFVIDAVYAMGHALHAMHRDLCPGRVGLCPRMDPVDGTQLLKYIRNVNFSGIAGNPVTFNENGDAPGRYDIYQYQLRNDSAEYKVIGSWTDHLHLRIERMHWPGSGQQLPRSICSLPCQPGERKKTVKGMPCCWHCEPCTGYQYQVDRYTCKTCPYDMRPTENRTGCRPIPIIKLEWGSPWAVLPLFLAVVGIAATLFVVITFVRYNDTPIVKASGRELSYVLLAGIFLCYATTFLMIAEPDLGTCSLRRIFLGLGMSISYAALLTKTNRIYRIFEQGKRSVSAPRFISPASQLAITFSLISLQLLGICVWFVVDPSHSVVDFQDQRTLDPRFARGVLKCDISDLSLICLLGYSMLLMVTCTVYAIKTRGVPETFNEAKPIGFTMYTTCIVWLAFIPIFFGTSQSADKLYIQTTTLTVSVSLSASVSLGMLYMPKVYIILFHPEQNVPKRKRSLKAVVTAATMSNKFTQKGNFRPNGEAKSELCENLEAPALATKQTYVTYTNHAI

[4] = molecular target: T2, Metabotropic glutamate receptor 4; test: Positive allosteric modulation of human mGlu4 receptor assessed as glutamate-induced calcium mobilization at 10 uM by cell based assay relative to PHCCC; assay type: functional
[5] = molecular target: T1, Metabotropic glutamate receptor 1; test: Positive allosteric modulation of human mGlu1 receptor by cell based calcium mobilization; assay type: functional
Method in brief: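 Calcium mobilization assay at mGlu1; EC50 and % Glu Max taken as the average of three independent experiments, each run in triplicate.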
Target sequence in this assay (Q13255 whole entry): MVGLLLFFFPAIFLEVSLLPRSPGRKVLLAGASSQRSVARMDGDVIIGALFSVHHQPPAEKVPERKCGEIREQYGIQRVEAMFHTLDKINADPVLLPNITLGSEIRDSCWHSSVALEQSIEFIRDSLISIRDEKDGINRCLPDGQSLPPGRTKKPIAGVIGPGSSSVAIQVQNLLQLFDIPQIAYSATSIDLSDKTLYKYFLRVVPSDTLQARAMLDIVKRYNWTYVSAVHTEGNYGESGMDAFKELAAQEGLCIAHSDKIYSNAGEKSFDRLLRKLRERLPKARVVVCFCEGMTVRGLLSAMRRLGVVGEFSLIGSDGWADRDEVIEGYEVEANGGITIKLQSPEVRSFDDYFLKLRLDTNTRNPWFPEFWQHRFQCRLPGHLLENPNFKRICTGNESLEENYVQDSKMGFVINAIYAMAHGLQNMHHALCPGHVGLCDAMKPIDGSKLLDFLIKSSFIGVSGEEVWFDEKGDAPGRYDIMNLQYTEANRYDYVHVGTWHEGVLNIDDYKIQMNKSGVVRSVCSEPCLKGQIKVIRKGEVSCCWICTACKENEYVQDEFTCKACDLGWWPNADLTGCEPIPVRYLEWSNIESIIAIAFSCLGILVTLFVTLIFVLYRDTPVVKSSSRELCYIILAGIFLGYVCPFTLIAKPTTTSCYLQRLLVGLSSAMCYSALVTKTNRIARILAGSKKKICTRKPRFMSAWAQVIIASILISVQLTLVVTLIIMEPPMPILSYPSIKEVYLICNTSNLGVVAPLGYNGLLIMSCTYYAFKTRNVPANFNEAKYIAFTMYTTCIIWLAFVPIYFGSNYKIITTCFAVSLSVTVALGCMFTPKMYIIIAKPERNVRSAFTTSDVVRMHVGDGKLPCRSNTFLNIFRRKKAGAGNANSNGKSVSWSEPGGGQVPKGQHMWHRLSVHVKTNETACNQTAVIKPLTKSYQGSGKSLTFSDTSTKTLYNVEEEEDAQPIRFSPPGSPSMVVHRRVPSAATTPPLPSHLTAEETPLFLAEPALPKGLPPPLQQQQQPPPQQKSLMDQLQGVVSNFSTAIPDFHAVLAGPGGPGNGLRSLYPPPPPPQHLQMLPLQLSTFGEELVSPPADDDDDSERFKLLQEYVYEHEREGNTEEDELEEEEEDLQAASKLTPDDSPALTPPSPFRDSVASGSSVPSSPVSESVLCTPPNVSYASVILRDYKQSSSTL

Row | SMILES | %max [1] [%] | Ratio EC50 [2] | EC50 [3] [nM] | %max [4] [%] | EC50 ([5]; read-out: EC50) [nM] | EC50 ([5]; read-out: pEC50 (converted)) [nM]
1 | Cc1cccc2c1C(=O)N(c1ccc(NC(=O)c3ncoc3C)cc1Cl)C2=O | 91 | 0.9 | 519 | 39 | 469 | 479
2 | Cn1ccnc1C(=O)Nc1ccc(N2C(=O)c3ccc(Cl)cc3C2=O)c(Cl)c1 | 103 | 5.9 | 1570 | 145 | 265 | –
3 | Cc1ncsc1C(=O)Nc1ccc(N2C(=O)c3ccccc3C2=O)c(Cl)c1 | – | – | – | – | > 10000 | –
4 | Cc1cccc2c1C(=O)N(c1ccc(NC(=O)c3nccn3C)cc1Cl)C2=O | 30 | – | 506 | 32 | > 10000 | –
5 | Cc1[nH]ccc1C(=O)Nc1ccc(N2C(=O)c3ccccc3C2=O)c(Cl)c1 | – | – | – | – | > 10000 | –
6 | Cc1cccc2c1C(=O)N(c1ccc(NC(=O)c3ncsc3C)c(F)c1)C2=O | 17 | – | – | – | – | –
7 | Cc1ccc2c(c1)C(=O)N(c1ccc(NC(=O)c3ncsc3C)cc1Cl)C2=O | 86 | 51.1 | 1120 | 161 | 22 | –
8 | Cc1scnc1C(=O)Nc1ccc(N2C(=O)c3cccnc3C2=O)cc1F | 42 | – | – | – | – | –
9 | Cc1ccsc1C(=O)Nc1ccc(N2C(=O)c3ccccc3C2=O)c(Cl)c1 | 105 | – | – | – | 1890 | –
10 | Cc1cccc2c1C(=O)N(c1ccc(NC(=O)c3ncsc3C)cc1Cl)C2=O | 104 | 6.1 | 1410 | 75 | 232 | –
11 | Cn1ccnc1C(=O)Nc1ccc(N2C(=O)c3cccc(F)c3C2=O)c(Cl)c1 | 43 | – | 1090 | 42 | > 10000 | –
12 | Cc1ocnc1C(=O)Nc1ccc(N2C(=O)c3cccnc3C2=O)c(Cl)c1 | 91 | > 5.9 | 2530 | 45 | 1700 | –
13 | Cc1cn[nH]c1C(=O)Nc1ccc(N2C(=O)c3cccc(Cl)c3C2=O)c(Cl)c1 | 94 | – | > 10000 | – | > 10000 | –
14 | Cn1ccnc1C(=O)Nc1ccc(N2C(=O)c3ccccc3C2=O)c(Cl)c1 | 59 | – | – | – | 374 | 355
15 | Cn1cccc1C(=O)Nc1ccc(N2C(=O)c3ccccc3C2=O)c(Cl)c1 | 95 | – | – | – | 5260 | –
16 | Cc1scnc1C(=O)Nc1ccc(N2C(=O)c3cccc(Cl)c3C2=O)c(Cl)c1 | 121 | – | > 10000 | 59 | 1370 | –
17 | Cc1cn[nH]c1C(=O)Nc1ccc(N2C(=O)c3cccc(F)c3C2=O)c(Cl)c1 | 83 | – | > 10000 | – | 599 | 22.4
18 | Cc1cn[nH]c1C(=O)Nc1ccc(N2C(=O)c3ccc(Cl)cc3C2=O)c(Cl)c1 | 113 | 3.9 | 3380 | 117 | 855 | –
19 | CN1CCC[C@H]1C(=O)Nc1ccc(N2C(=O)c3ccccc3C2=O)c(Cl)c1 | – | – | – | – | > 10000 | –

Row | SMILES | %max [1] [%] | Ratio EC50 [2] | EC50 [3] [nM] | %max [4] [%] | EC50 ([5]; read-out: EC50) [nM] | EC50 ([5]; read-out: pEC50 (converted)) [nM]
20 | Cc1ncoc1C(=O)Nc1ccc(N2C(=O)c3ccccc3C2=O)c(Cl)c1 | – | – | – | – | > 10000 | –
21 | Cc1scnc1C(=O)Nc1ccc(N2C(=O)c3ccccc3C2=O)c(Cl)c1 | 96 | – | – | – | 56 | 58.9
22 | Cc1cn[nH]c1C(=O)Nc1ccc(N2C(=O)c3ccccc3C2=O)c(Cl)c1 | 107 | – | – | – | 1240 | –
23 | Cn1ccnc1C(=O)Nc1ccc(N2C(=O)c3cccnc3C2=O)c(Cl)c1 | 44 | – | > 10000 | – | > 10000 | –
24 | Cc1ccc2c(c1)C(=O)N(c1ccc(NC(=O)c3nccn3C)cc1Cl)C2=O | 108 | 2.4 | 602 | 124 | 254 | –
25 | Cc1sccc1C(=O)Nc1ccc(N2C(=O)c3ccccc3C2=O)c(Cl)c1 | 105 | – | – | – | 1510 | –
26 | Cn1ccnc1C(=O)Nc1ccc(N2C(=O)c3cccc(Cl)c3C2=O)c(Cl)c1 | 30 | – | > 10000 | 30 | > 10000 | –
27 | Cc1cn[nH]c1C(=O)Nc1ccc(N2C(=O)c3ccc(F)cc3C2=O)c(Cl)c1 | 106 | 9.8 | 6200 | 59 | 632 | –
28 | CN1CCC[C@@H]1C(=O)Nc1ccc(N2C(=O)c3ccccc3C2=O)c(Cl)c1 | – | – | – | – | > 10000 | –
29 | Cc1scnc1C(=O)Nc1ccc(N2C(=O)c3cccnc3C2=O)c(Cl)c1 | 98 | – | > 10000 | – | 191 | –
30 | Cc1ocnc1C(=O)Nc1ccc(N2C(=O)c3cccc(Cl)c3C2=O)c(Cl)c1 | 112 | 0.7 | 983 | 24 | 1290 | 1320
31 | Cc1scnc1C(=O)Nc1ccc(N2C(=O)c3cccc(F)c3C2=O)c(Cl)c1 | 111 | 2.5 | 474 | 52 | 187 | –
32 | Cc1ccc2c(c1)C(=O)N(c1ccc(NC(=O)c3[nH]ncc3C)cc1Cl)C2=O | 106 | 4.9 | 2750 | 133 | 557 | –
33 | Cc1cn[nH]c1C(=O)Nc1ccc(N2C(=O)c3cccnc3C2=O)c(Cl)c1 | 37 | – | > 10000 | 27 | > 10000 | –
34 | Cc1scnc1C(=O)Nc1ccc(N2C(=O)c3ccc(Cl)cc3C2=O)c(Cl)c1 | 91 | 39.1 | 1980 | 169 | 51 | –
35 | Cn1ccnc1C(=O)Nc1ccc(N2C(=O)c3ccc(F)cc3C2=O)c(Cl)c1 | 87 | 1.5 | 1070 | 63 | 673 | –
36 | Cc1cn[nH]c1C(=O)Nc1ccc(N2C(=O)c3cccc(C)c3C2=O)c(Cl)c1 | 110 | – | > 10000 | – | 4940 | –
37 | Cc1cc[nH]c1C(=O)Nc1ccc(N2C(=O)c3ccccc3C2=O)c(Cl)c1 | 95 | – | – | – | 3420 | 3470

More lines, now with the values ahead:

Row | %max [1] [%] | Ratio EC50 [2] | EC50 [3] [nM] | %max [4] [%] | EC50 ([5]; read-out: EC50) [nM] | EC50 ([5]; read-out: pEC50 (converted)) [nM] | SMILES
38 | 18 | – | – | – | – | – | Cc1ocnc1C(=O)Nc1ccc(N2C(=O)c3ccccc3C2=O)cc1F
39 | 45 | – | – | – | – | – | Cc1scnc1C(=O)Nc1ccc(N2C(=O)c3ccccc3C2=O)cc1F
40 | 98 | 4.8 | 198 | 75 | 41 | – | Cc1ccc2c(c1)C(=O)N(c1ccc(NC(=O)c3ncoc3C)cc1Cl)C2=O
41 | 40 | – | – | – | – | – | Cc1scnc1C(=O)Nc1ccc(N2C(=O)c3ccc(Cl)cc3C2=O)cc1F
42 | 16 | – | – | – | – | – | Cc1ocnc1C(=O)Nc1ccc(N2C(=O)c3ccc(F)cc3C2=O)cc1F
43 | 98 | 1.7 | > 10000 | – | 241 | 1700 | Cc1ocnc1C(=O)Nc1ccc(N2C(=O)c3cccc(F)c3C2=O)c(Cl)c1
44 | 45 | – | – | – | – | – | Cc1scnc1C(=O)Nc1ccc(N2C(=O)c3ccc(F)cc3C2=O)cc1F
45 | 98 | 4.9 | 306 | 52 | 63 | – | Cc1scnc1C(=O)Nc1ccc(N2C(=O)c3ccc(F)cc3C2=O)c(Cl)c1
46 | 14 | – | – | – | – | – | Cc1ccc2c(c1)C(=O)N(c1ccc(NC(=O)c3ncoc3C)c(F)c1)C2=O
47 | 104 | 7.4 | 405 | 67 | 54 | – | Cc1ocnc1C(=O)Nc1ccc(N2C(=O)c3ccc(Cl)cc3C2=O)c(Cl)c1
48 | 22 | – | – | – | – | – | Cc1scnc1C(=O)Nc1ccc(N2C(=O)c3cccc(Cl)c3C2=O)cc1F
49 | 20 | – | – | – | – | – | Cc1cccc2c1C(=O)N(c1ccc(NC(=O)c3ncoc3C)c(F)c1)C2=O
50 | 27 | – | – | – | – | – | Cc1ocnc1C(=O)Nc1ccc(N2C(=O)c3cccc(Cl)c3C2=O)cc1F
51 | 100 | – | – | – | 1470 | – | Cc1ocnc1C(=O)Nc1ccc(N2C(=O)c3ccccc3C2=O)c(Cl)c1
52 | 25 | – | – | – | – | – | Cc1ocnc1C(=O)Nc1ccc(N2C(=O)c3ccc(Cl)cc3C2=O)cc1F
53 | 36 | – | – | – | – | – | Cc1ocnc1C(=O)Nc1ccc(N2C(=O)c3cccc(F)c3C2=O)cc1F
54 | 93 | 4.6 | 642 | 36 | 141 | – | Cc1ocnc1C(=O)Nc1ccc(N2C(=O)c3ccc(F)cc3C2=O)c(Cl)c1
55 | 9 | – | – | – | – | – | Cc1ocnc1C(=O)Nc1ccc(N2C(=O)c3cccnc3C2=O)cc1F
56 | 36 | – | – | – | – | – | Cc1ccc2c(c1)C(=O)N(c1ccc(NC(=O)c3ncsc3C)c(F)c1)C2=O
57 | 43 | – | – | – | – | – | Cc1scnc1C(=O)Nc1ccc(N2C(=O)c3cccc(F)c3C2=O)cc1F
